# Assay results published in PMC9276175 (Medicine, 2022).
# Assays:
# HDAC2 = HDAC2 (Homo sapiens, UniProt Q92769); assay: Enzymatic HDAC fluorogenic assay, HDAC2; type: biochemical
# HDAC4 = HDAC4 (Homo sapiens, UniProt P56524); assay: Enzymatic HDAC fluorogenic assay, HDAC4; type: biochemical
# HDAC1 = HDAC1 (Homo sapiens, UniProt Q13547); assay: Enzymatic HDAC fluorogenic assay, HDAC1; type: biochemical
# HDAC6 = target: T1, HDAC6 (Homo sapiens, UniProt Q9UBN7); assay: Enzymatic HDAC fluorogenic assay, HDAC6; type: biochemical
# T1 sequence (Q9UBN7 1-1215): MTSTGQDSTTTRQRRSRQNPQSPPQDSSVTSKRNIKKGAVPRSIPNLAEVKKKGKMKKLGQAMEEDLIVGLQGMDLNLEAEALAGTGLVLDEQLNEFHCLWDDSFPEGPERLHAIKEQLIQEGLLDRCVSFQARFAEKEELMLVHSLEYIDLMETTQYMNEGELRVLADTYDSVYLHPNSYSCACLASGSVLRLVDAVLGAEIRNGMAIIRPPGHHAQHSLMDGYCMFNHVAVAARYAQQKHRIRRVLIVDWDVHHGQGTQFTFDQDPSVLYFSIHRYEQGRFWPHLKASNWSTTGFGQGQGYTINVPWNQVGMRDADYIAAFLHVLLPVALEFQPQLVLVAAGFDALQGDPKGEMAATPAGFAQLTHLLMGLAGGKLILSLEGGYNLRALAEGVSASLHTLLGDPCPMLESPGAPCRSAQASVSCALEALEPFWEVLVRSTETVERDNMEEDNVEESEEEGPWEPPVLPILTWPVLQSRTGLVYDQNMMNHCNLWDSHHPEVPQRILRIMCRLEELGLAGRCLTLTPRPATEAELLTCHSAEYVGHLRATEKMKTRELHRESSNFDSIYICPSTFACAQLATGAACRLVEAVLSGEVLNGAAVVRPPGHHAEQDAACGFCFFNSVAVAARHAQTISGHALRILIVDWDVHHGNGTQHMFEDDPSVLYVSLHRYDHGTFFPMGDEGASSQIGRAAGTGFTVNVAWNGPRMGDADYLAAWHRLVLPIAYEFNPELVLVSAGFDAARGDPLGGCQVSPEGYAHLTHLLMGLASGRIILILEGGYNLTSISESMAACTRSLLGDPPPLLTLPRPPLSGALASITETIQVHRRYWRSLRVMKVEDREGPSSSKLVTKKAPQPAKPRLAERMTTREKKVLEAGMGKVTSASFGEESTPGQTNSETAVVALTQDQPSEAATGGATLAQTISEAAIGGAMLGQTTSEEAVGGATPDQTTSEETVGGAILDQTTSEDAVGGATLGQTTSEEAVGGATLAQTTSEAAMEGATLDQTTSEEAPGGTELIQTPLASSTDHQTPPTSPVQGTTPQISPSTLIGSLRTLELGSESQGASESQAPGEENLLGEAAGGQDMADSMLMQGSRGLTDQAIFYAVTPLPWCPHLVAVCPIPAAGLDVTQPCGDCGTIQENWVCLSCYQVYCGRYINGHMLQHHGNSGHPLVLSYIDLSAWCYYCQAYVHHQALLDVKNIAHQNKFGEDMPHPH
# HDAC3 = HDAC3 (Homo sapiens, UniProt O15379); assay: Enzymatic HDAC fluorogenic assay, HDAC3; type: biochemical
# HDAC11 = target: T2, HDAC11 (Homo sapiens, UniProt Q96DB2); assay: Enzymatic HDAC fluorogenic assay, HDAC11; type: biochemical
# T2 sequence (Q96DB2 1-347): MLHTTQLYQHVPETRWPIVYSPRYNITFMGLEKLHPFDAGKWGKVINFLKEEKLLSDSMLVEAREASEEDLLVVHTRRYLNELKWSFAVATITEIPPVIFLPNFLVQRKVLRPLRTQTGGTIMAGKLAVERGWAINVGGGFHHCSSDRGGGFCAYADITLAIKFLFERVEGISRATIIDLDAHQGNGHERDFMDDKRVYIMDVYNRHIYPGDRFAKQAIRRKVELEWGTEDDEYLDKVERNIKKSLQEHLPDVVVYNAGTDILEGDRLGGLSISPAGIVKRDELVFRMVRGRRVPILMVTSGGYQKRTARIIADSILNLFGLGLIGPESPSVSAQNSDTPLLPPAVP
# MDA-MB-231 cells [1] = assay: Cell proliferation assay; type: cell-based, human; settings: for impaired MDA-MB-231 cell growth: 3 days; for anti-proliferative activity (in words): 1, 2 and 3 days
# MDA-MB-231 cells [2] = assay: Western blot of acetylation status and HDAC expression; type: cell-based, human; settings: 24 hours
# Outline: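 MDA-MB-231 cells were treated 24 hours with test compound at 50–500 μM, with DMSO as negative control. Cells were lysed on ice in RIPA buffer (pH 7.6) with protease and phosphatase inhibitors. Protein (30 µg/lane) was run on SDS-PAGE and blotted to PVDF, then blocked in 5% skim milk/TBST. Antibodies against Ac-α-tubulin (Lys40), α-tubulin, Ac-histone H3 (Lys9), H3, HDAC1, HDAC6 and GAPDH were applied overnight, followed by HRP secondary and ECL detection.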
# MDA-MB-231 cells [3] = assay: Assessment of cell morphology; type: cell-based, human; settings: 24 hours, dose-dependent, most significant at 300 to 500 μM
# Sequence of HDAC4 (P56524 627-1084 limits assumed): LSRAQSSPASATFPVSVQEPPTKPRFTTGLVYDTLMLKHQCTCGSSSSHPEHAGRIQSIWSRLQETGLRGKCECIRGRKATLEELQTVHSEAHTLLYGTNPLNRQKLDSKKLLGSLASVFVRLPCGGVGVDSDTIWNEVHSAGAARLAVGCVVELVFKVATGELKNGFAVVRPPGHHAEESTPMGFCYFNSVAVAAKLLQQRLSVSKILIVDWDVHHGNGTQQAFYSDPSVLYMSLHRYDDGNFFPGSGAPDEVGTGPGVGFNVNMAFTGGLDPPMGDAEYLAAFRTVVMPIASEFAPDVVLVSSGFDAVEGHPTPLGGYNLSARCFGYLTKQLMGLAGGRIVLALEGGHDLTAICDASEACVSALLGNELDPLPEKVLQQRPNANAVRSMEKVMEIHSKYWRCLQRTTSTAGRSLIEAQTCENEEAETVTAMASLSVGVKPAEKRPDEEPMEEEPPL
# Sequence of HDAC2 (Q92769 whole entry): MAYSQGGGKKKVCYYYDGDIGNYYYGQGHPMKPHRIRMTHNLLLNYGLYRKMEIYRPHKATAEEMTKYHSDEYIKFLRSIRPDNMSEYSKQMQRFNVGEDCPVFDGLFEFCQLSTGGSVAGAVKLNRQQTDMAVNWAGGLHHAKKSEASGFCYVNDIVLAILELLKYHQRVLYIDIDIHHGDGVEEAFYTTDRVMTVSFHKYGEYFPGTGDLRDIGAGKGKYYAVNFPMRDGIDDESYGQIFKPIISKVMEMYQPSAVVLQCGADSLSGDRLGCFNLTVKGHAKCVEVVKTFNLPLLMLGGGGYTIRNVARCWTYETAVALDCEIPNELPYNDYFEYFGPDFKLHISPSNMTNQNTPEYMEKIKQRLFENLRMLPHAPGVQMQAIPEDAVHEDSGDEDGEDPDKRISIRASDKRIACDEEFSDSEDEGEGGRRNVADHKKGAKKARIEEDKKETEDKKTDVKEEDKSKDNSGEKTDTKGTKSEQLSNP
# Sequence of HDAC3 (O15379 whole entry): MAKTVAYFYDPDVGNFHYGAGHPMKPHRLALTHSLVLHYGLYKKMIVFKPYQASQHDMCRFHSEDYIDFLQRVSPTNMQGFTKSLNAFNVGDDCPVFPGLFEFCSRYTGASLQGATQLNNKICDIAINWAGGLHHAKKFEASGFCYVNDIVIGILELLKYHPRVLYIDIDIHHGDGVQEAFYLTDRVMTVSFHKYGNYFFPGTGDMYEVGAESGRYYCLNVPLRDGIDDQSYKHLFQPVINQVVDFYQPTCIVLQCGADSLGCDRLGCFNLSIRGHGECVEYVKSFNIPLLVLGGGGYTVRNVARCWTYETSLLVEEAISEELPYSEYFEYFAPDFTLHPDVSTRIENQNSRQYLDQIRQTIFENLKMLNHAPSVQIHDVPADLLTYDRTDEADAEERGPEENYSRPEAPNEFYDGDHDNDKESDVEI
# Sequence of HDAC3 (Q9Y618 395-489 partner limits assumed): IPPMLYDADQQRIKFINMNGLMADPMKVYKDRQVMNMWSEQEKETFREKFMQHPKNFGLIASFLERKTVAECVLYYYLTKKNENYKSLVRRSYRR
# Sequence of HDAC1 (Q13547 whole entry): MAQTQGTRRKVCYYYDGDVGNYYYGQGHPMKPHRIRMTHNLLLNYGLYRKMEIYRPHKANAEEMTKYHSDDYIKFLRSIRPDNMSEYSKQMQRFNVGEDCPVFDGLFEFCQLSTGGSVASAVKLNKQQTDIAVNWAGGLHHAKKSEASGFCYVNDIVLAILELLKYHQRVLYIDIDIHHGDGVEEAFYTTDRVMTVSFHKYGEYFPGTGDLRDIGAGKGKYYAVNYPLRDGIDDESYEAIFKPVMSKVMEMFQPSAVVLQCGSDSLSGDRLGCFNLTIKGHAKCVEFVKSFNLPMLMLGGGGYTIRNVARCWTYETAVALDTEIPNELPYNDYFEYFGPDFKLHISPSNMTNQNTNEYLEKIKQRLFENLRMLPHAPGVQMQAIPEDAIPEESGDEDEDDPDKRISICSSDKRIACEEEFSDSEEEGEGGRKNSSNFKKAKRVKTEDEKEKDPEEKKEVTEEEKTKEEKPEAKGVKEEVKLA
IC50 (HDAC2) [µM],IC50 (HDAC4) [µM],inhibition of class IIa HDAC (in words) (HDAC4),IC50 (HDAC1) [µM],IC50 (HDAC6) [µM],inhibition of class IIb HDAC (in words) (HDAC6),IC50 (HDAC3) [µM],IC50 (HDAC11) [µM],inhibition of class IV HDAC (in words) (HDAC11),inhibition of class IV HDAC11 (in words) (HDAC11; up to 100 μM concentration),SMILES,impaired MDA-MB-231 cell growth (MDA-MB-231 cells [1]; 500 μM) [%],impaired MDA-MB-231 cell growth (MDA-MB-231 cells [1]; 1000 μM) [%],anti-proliferative activity (in words) (MDA-MB-231 cells [1]; concentrations from 300 to 1000 μM),anti-proliferative activity (in words) (MDA-MB-231 cells [1]; up to 100 μM concentration),expression level of HDAC6 (MDA-MB-231 cells [2]; 500 μM),expression level of HDAC6 (MDA-MB-231 cells [2]; 50 to 500 μM),acetylation of α-tubulin (MDA-MB-231 cells [2]; concentrations ranging from 300 to 500 μM),acetylation of Histone H3 (MDA-MB-231 cells [2]; up to 300 μM concentration),morphological changes in cells (MDA-MB-231 cells [3])
27.3 ± 3.71,> 100,failed to inhibit,22.2 ± 2.69,> 100,failed to inhibit,7.9 ± 2.57,> 100,failed to inhibit,–,"O=C(CCCCCNC(=O)c1ccccc1O)Nc1ccccc1 [Compound 5, 2-Hydroxy-N-(6-oxo-6-(phenylamino)hexyl)benzamide]",64,81,mediocre dose- and time-dependent anti-proliferative activity,no anti-proliferative activity,significantly depleted the expression level of HDAC6,decreased the expression level of HDAC6 in a dose-dependent manner,promoted the acetylation of α-tubulin,dose-dependently increased the acetylation of Histone H3,more elongated and spindle-shaped
–,–,–,–,–,–,–,–,–,no inhibition,"O=C(CCCCCCC(=O)Nc1ccccc1)NO [SAHA, Vorinostat, reference compound]",–,–,–,–,–,–,–,–,–
